Laboratory results taken from ChEMBL document CHEMBL4152217, “Quinonoid compounds via reactions of lawsone and 2-aminonaphthoquinone with α-bromonitroalkenes and nitroallylic acetates: Structural diversity by C-ring modification and cytotoxic evaluation against cancer cells” (Eur J Med Chem, 2018).

What was measured:
[1] = tested on: PC-3; experiment: Cytotoxicity against human PC3 cells assessed as reduction in cell viability after 72 hrs by MTT assay; assay type: functional, cell-based; conditions: PC-3, 72 h
In short: (§1)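 MTT viability assay. Cancer lines grown in RPMI 1640 and L929 fibroblasts in DMEM, each with 10% FBS, 2 mM glutamine, penicillin/streptomycin, 37 °C, 5% CO2. PBMC were taken from healthy donors by density-gradient centrifugation, kept in RPMI with 20% FBS and stimulated with 2% phytohemagglutinin. Cells were exposed 72 h (0.01–27.32 µM). MTT 0.5 mg/mL for 3 h, absorbance read at 550 nm. IC50 with 95% CI from nonlinear regression; triplicate, ≥3 independent experiments.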

[2] = tested on: OVCAR-8; experiment: Cytotoxicity against human OVCAR8 cells assessed as reduction in cell viability after 72 hrs by MTT assay; conditions: OVCAR-8, 72 h
[3] = tested on: HCT-116; experiment: Cytotoxicity against human HCT116 cells assessed as reduction in cell viability after 72 hrs by MTT assay; assay type: functional, cell-based; conditions: HCT-116, 72 h; in short: as §1
[4] = tested on: HCT-116; experiment: Induction in oxidative stress in human HCT116 cells assessed as increase in nitrite level after 24 hrs by Griess reagent based assay; assay type: functional, cell-based
In short: (§2)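 HCT-116 cells were treated 24 h. Culture supernatant was mixed 1:1 with Griess reagent (sulfanilamide/N-(1-naphthyl)ethylenediamine in H3PO4) for 10 min at room temperature, and absorbance read at 560 nm. Nitrate/nitrite was quantified against a NaNO2 standard curve (0.75–100 µM). Vehicle was the negative control and H2O2 10 µM the positive control; three independent experiments, mean ± S.E.M.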

[5] = tested on: L929; experiment: Cytotoxicity against mouse L929 cells assessed as reduction in cell viability after 72 hrs by MTT assay; assay type: cell-based; conditions: L929, 72 h; in short: as §1
[6] = tested on: PBMC; experiment: Cytotoxicity against human PBMC cells assessed as reduction in cell viability after 72 hrs by MTT assay
[7] = tested on: HCT-116; experiment: Induction of DNA damage in human HCT116 cells assessed as DNA damage index at 5 uM after 24 hrs by ethidium bromide staing based flurescence microscopic analysis (8.3 +/- 0.88); assay type: functional
[8] = tested on: HL-60; experiment: Cytotoxicity against human HL60 cells assessed as reduction in cell viability after 72 hrs by MTT assay; assay type: functional, cell-based; conditions: HL-60, 72 h; in short: as §1
[9] = tested on: HCT-116; experiment: Induction in oxidative stress in human HCT116 cells assessed as nitrite level at 10 uM after 24 hrs by Griess reagent based assay; assay type: functional; in short: as §2
[10] = tested on: SF-295; experiment: Cytotoxicity against human SF295 cells assessed as reduction in cell viability after 72 hrs by MTT assay; conditions: SF-295, 72 h
[11] = tested on: HCT-116; experiment: Induction of DNA damage in human HCT116 cells assessed as DNA damage index at 10 uM after 24 hrs by ethidium bromide staing based flurescence microscopic analysis (8.3 +/- 0.88); assay type: functional
[12] = tested on: HCT-116; experiment: Induction in oxidative stress in human HCT116 cells assessed as nitrite level at 5 uM after 24 hrs by Griess reagent based assay; assay type: functional; in short: as §2
[13] = tested on: MX1; experiment: Cytotoxicity against human MX1 cells assessed as reduction in cell viability after 72 hrs by MTT assay; conditions: MX1, 72 h
[14] = tested on: NCI-H460; experiment: Cytotoxicity against human NCI-H460 cells assessed as reduction in cell viability after 72 hrs by MTT assay; conditions: NCI-H460, 72 h
[15] = tested on: Jurkat; experiment: Cytotoxicity against human Jurkat cell viability after 72 hrs by MTT assay
[16] = Selectivity index, ratio of IC50 for human PBMC cells to IC50 for human NCI-H460 cells; assay type: toxicity; conditions: PBMC cells versus NCI-H460 cells

| SMILES | IC50 [1] [µM] | IC50 [2] [µM] | IC50 [3] [µM] | Activity [4] | IC50 [5] [µM] | IC50 [6] [µM] | Activity_index [7] | IC50 [8] [µM] | Activity [9] [µM] | IC50 [10] [µM] | Activity_index [11] | Activity [12] [µM] | IC50 [13] [µM] | IC50 [14] [µM] | IC50 [15] [µM] | selectivity ratio [16] |
| --- | --- | --- | --- | --- | --- | --- | --- | --- | --- | --- | --- | --- | --- | --- | --- | --- |
| O=C1c2ccccc2C(=O)c2c(-c3cccc4c3OCO4)coc21 | 2.54 | 3.08 | 2.76 | Dose-dependent effect | > 15.7 | > 15.7 | 42.88 | 2.23 | 8.33 | 3.71 | 82.77 | 5.33 | 2.92 | 3.61 | 2.04 |  |
| COc1ccc(-c2coc3c2C(=O)c2ccccc2C3=O)cc1 | 4.96 | 6.01 | 5.78 |  | > 16.4 | > 16.4 |  | 4.31 |  | 4.99 |  |  | 5.59 | 6.34 | 3.81 |  |
| O=C1c2ccccc2C(=O)c2c(-c3cccc4ccccc34)coc21 | 1.82 | 3.88 | 6.17 |  | 13 | > 15.4 |  | 2.37 |  | 4.44 |  |  | 3.3 | 3.79 | 2.09 |  |
| COc1ccc(-n2cc(-c3ccc(Cl)cc3)c3c2C(=O)c2ccccc2C3=O)cc1 | 8.66 |  | 8.88 |  | > 12.1 | > 12.1 |  | 3.15 |  | 4.28 |  |  |  | 3.81 |  | > 3.1 |
| O=C1c2ccccc2C(=O)c2c(-c3cccs3)coc21 | 4.85 | 5.39 | 5.17 |  | > 17.9 | > 17.9 |  | 3.28 |  | 4.96 |  |  | 4.92 | 5.67 | 4.21 |  |
| O=C1c2ccccc2C(=O)c2c(-c3ccc(Br)cc3)coc21 | 2.61 | 2.98 | 5.39 |  | > 14.2 | > 14.2 |  | 2.64 |  | 3.49 |  |  | 3.23 | 4.88 | 2.78 |  |
| O=C1c2ccccc2C(=O)c2c(-c3ccc(F)cc3)coc21 | 3.97 | 5.43 | 6.02 |  | 13.6 | > 17.1 |  | 3.28 |  | 6.33 |  |  | 5.2 | 4.34 | 3.45 |  |
